Assay [1] has as its target PCP binding site of the NMDA receptor. The conditions noted are these: rat brain membranes, cited from earlier work; for pKi: read-out: [3H]TCP Ki; for inhibition (%) of [3H]TCP binding: test ligand at 1.0 μM.
For assay [2] the target is unchanged. The conditions noted are these: read-out: Ki vs [3H]1; cited from earlier work.
The target is the same in assay [3]. As to conditions: mean from two experiments, rat brain membranes; for inhibition (%) of [3H]TCP binding: test ligand at 1.0 μM. In a few lines:
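Outsourced to a contract lab using rat brain membrane suspensions and [3H]TCP as radioligand. Test ligands were first screened at 1 μM for percent inhibition of [3H]TCP binding. […] Values are the mean of two experiments.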

pKi: −log10 of the molar value. Like-named read-outs stand apart in the source and are kept apart here.

Broadly, the pKi is the negative decadic logarithm of the Ki, by convention in mol/L. `CN(C(N)=Nc1cccc2ccccc12)c1cccc(I)c1` [compound 3, reference compound]: in assay [1], the negative logarithm of the Ki (pKi) was 7.50 and the “inhibition (%) of [3H]TCP binding” value was 106%.

For the compound `CN(C(=N)Nc1cccc2ccccc12)c1cccc(C(F)(F)F)c1` [compound 7, 1-Methyl-3-(naphthalen-1-yl)-1-(3-(trifluoromethyl)phenyl)guanidine], in assay [1], the pKi is 7.74 and the “inhibition (%) of [3H]TCP binding” value is 107%. Moreover, in assay [2], the negative-log Ki (pKi) was 8.57.

Consider `CN(C(=N)Nc1cccc2ccccc12)c1cc(C(F)(F)F)ccc1F` [compound 13, 1-(6-fluoro-3-(trifluoromethyl)phenyl)-1-methyl-3-(naphthalen-1-yl)guanidine], for which, in assay [3] (read-out: [3H]TCP Ki), the pKi is 7.89. In addition, the “inhibition (%) of [3H]TCP binding” value in assay [3] was determined as 91.0%.

As to `CN(C(=N)Nc1cc(SCF)ccc1Cl)c1cccc(C(F)(F)F)c1` [compound 46, 3-(2-Chloro-5-(fluoromethylthio)phenyl)-1-methyl-1-(3-(trifluoromethyl)phenyl)guanidine], the “inhibition (%) of [3H]TCP binding” value in assay [3] was found to be 57.5%.

Source of the values: publication PMC4980657 (Journal of medicinal chemistry, 2015).
